Our source for the MIC and Activity values is ChEMBL document CHEMBL1137655, “Isoxyl activation is required for bacteriostatic activity against Mycobacterium tuberculosis” (2007).

Structures are written as SMILES. Converted amounts (≈) assume the structure as drawn.

Experiment [1] deals with Mycobacterium tuberculosis. Description: Antimycobacterial activity against wild-type Mycobacterium tuberculosis H37Rv ATCC 25618 expressing VV16 plasmid by colorimetric resazurin microtiter assay. It counts as functional. The method, boiled down: (§1)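 Resazurin colorimetric microtiter MIC in 7H9-ADC broth with 2% DMSO at 37°C; strains carry empty pVV16 or pVVethA complementation vector; ISO tested up to 40 μg/ml, highest soluble level.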
(In general: Resazurin is reduced to fluorescent resorufin, in cell work by metabolically active cells.)

Experiment [2] concerns Mycobacterium tuberculosis H37Rv. The experiment is described as follows: Inhibition of Mycobacterium tuberculosis H37Rv recombinant DesA3-mediated unsaturated fatty acid synthesis using Mycobacterium smegmatis MC2155 membrane and partially purified EthA as cofactors assessed as palmitoleic acid levels relative to control. The arrangement: scale not given: the % may be the effect or the level left. The method in brief: (§2)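 Cell-free desaturation: 0.5 mg M. smegmatis membrane protein, 3 μg His-tagged DesA3 purified from M. smegmatis, 500 μM palmitoyl-CoA, 1 mM NADPH, ±6 μg purified EthA, ISO 0 or 10 μg/ml final, 25 mM Tris-HCl pH 7.5; 75 min at 30°C; chloroform:methanol extraction, methyl esters, GC relative percentages.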

In experiment [3] the test system is Mycobacterium tuberculosis. Description: Antimycobacterial activity against Mycobacterium tuberculosis isolate Mt103 expressing VV16 plasmid by colorimetric resazurin microtiter assay. It counts as functional. The method, boiled down:
as §1

The subject of experiment [4] is Mycobacterium tuberculosis H37Rv. Description: Inhibition of Mycobacterium tuberculosis H37Rv recombinant DesA3-mediated unsaturated fatty acid synthesis using Mycobacterium smegmatis MC2155 membrane and partially purified EthA as cofactors assessed as palmitic acid levels relative to control. Further details: scale not given: the % may be the effect or the level left. The method, boiled down: as §2

The test system is the same in experiment [5]. The experiment is described as follows: Inhibition of Mycobacterium tuberculosis H37Rv recombinant DesA3-mediated unsaturated fatty acid synthesis using Mycobacterium smegmatis MC2155 membrane and partially purified EthA as cofactors assessed as oleic acid levels relative to control. Further details: scale not given: the % may be the effect or the level left. The method, boiled down: as §2

Experiment [6] shares this test system. Description: Inhibition of Mycobacterium tuberculosis H37Rv recombinant DesA3-mediated unsaturated fatty acid synthesis using Mycobacterium smegmatis MC2155 membrane and partially purified EthA as cofactors assessed as stearic acid levels relative to control. The arrangement: scale not given: the % may be the effect or the level left. The method in brief:
as §2

The test system is the same in experiment [7]. The experiment is described as follows: Inhibition of Mycobacterium tuberculosis H37Rv recombinant DesA3-mediated unsaturated fatty acid synthesis using Mycobacterium smegmatis MC2155 membrane and partially purified EthA as cofactors assessed as tuberculostearic acid levels relative control. The arrangement: scale not given: the % may be the effect or the level left. The method, boiled down:
as §2

The test system is the same in experiment [8]. Description: Inhibition of Mycobacterium tuberculosis H37Rv recombinant DesA3-mediated unsaturated fatty acid synthesis using Mycobacterium smegmatis MC2155 membrane as cofactor assessed as palmitoleic acid levels relative to control. Further details: scale not given: the % may be the effect or the level left. The method in brief:
as §2

Experiment [9] shares this test system. The experiment is described as follows: Inhibition of Mycobacterium tuberculosis H37Rv recombinant DesA3-mediated unsaturated fatty acid synthesis using Mycobacterium smegmatis MC2155 membrane as cofactor assessed as palmitic acid levels relative to control. The arrangement: scale not given: the % may be the effect or the level left. The method, boiled down: as §2

For experiment [10] the test system is unchanged. The experiment is described as follows: Inhibition of Mycobacterium tuberculosis H37Rv recombinant DesA3-mediated unsaturated fatty acid synthesis using Mycobacterium smegmatis MC2155 membrane as cofactor assessed as oleic acid levels relative to control. Further details: scale not given: the % may be the effect or the level left. The method, boiled down: as §2

The test system is the same in experiment [11]. The experiment is described as follows: Inhibition of Mycobacterium tuberculosis H37Rv recombinant DesA3-mediated unsaturated fatty acid synthesis using Mycobacterium smegmatis MC2155 membrane as cofactor assessed as stearic acid levels relative to control. Further details: scale not given: the % may be the effect or the level left. The method in brief:
as §2

Experiment [12] has the same test system. Description: Inhibition of Mycobacterium tuberculosis H37Rv recombinant DesA3-mediated unsaturated fatty acid synthesis using Mycobacterium smegmatis MC2155 membrane as cofactor assessed as tuberculostearic acid levels relative to control. The arrangement: scale not given: the % may be the effect or the level left. The method in brief: as §2
In experiment [13] the test system is Mycobacterium tuberculosis. The experiment is described as follows: microbe, parasite or virus in culture. As to conditions: H37Rv.
Experiment [14] relates to Mycobacterium tuberculosis. Description: microbe, parasite or virus in culture. As to conditions: Mt103.

As to `CC(C)CCOc1ccc(NC(=S)Nc2ccc(OCCC(C)C)cc2)cc1` [TIOCARLIDE], the MIC in [1] and in experiment [3] was 5 µg/mL (≈ 12.5 µM) in each case. The Activity in experiment [2] came out at 1.9%; in experiment [4], 49.8%; in experiment [5] it was 4.4%; in [6] it was 1.1%; in experiment [7], 42.8%; in experiment [8], 0.1%. The Activity in experiment [9] came out at 54.1%; in experiment [10] it was 0.1%; in experiment [11], 1%; in experiment [12], 44.7%.

For `CCc1cc(C(N)=S)ccn1` [ETHIONAMIDE], the MIC in experiment [13] and in experiment [14] was 5 µg/mL (≈ 30.1 µM) in each case.
